Measured values published in ChEMBL document CHEMBL3351984, “Structure-based design and synthesis of antiparasitic pyrrolopyrimidines targeting pteridine reductase 1” (J Med Chem, 2014).
Calls of active or inactive are those of the source. The rule behind the calls is not given here.

test system: Trypanosoma brucei brucei; assay: Antitrypanocidal activity against Trypanosoma brucei brucei Lister 427 infected in ICR mouse assessed as reduction in parasitemia at 30 mg/kg, ip qd administered 24 hrs post infection for 4 consecutive days; format: functional, organism-based; design: dose 30 mg/kg; conditions: not given

Question: For `Nc1nc(N)c2c(-c3ccccc3)c(-c3ccc(F)cc3)[nH]c2n1`, which Activity is on record?
Answer: Active

test system: Trypanosoma brucei brucei; assay: Antitrypanocidal activity against bloodstream forms of Trypanosoma brucei brucei Lister 427 after 6 hrs by time-kill assay; format: functional, organism-based; conditions: not given

Question: For `N#Cc1c[nH]c2nc(N)nc(N3CCSCC3)c12`, which Activity is on record?
Answer: inactive

Question: `CC(C)COc1nc(N)nc(N)c1C(C[N+](=O)[O-])c1ccc(F)cc1` (stereo unspecified) was tested. Which Activity did it give?
Answer: inactive

Question: `N#Cc1c[nH]c2nc(N)nc(N)c12` was tested. Which Activity did it give?
Answer: inactive

Question: For `CC(C)Oc1nc(N)nc(N)c1C(C[N+](=O)[O-])c1ccc(F)cc1` (stereo unspecified), which Activity is on record?
Answer: inactive

Question: For `Nc1nc2[nH]c(-c3ccccc3)c(-c3ccccc3)c2c(=O)[nH]1`, which Activity is on record?
Answer: inactive

Question: Which Activity does the source give for `Nc1nc(N)c2c(-c3ccccc3)c(-c3ccc(F)cc3)[nH]c2n1` here?
Answer: inactive

Question: How did the Activity turn out when `Nc1nc(N)c(C(CCc2ccccc2)C[N+](=O)[O-])c(=O)[nH]1` (stereo unspecified) was run?
Answer: inactive

Question: `Nc1nc(N)c(C(CCc2ccccc2)C[N+](=O)[O-])c(N)n1` (stereo unspecified) was tested. Which Activity did it give?
Answer: inactive

Question: `Nc1nc(N)c(C(C[N+](=O)[O-])c2ccc(F)cc2)c(=O)[nH]1` (stereo unspecified) was tested. Which Activity did it give?
Answer: inactive

Question: How did the Activity turn out when `N#Cc1c(-c2cccc(C=O)c2)[nH]c2nc(N)nc(N)c12` was run?
Answer: inactive

Question: With `Cc1ccc(C(C[N+](=O)[O-])c2c(N)nc(N)[nH]c2=O)cc1` (stereo unspecified) as the compound, how does the Activity read?
Answer: inactive

Question: With `Nc1nc(N)c(C(C[N+](=O)[O-])c2ccccc2)c(=O)[nH]1` (stereo unspecified) as the compound, how does the Activity read?
Answer: inactive

Question: How did the Activity turn out when `Nc1nc(N)c(C(C[N+](=O)[O-])c2ccc(F)cc2)c(NC2CCCCC2)n1` (stereo unspecified) was run?
Answer: inactive

Question: Which Activity does the source give for `COc1nc(N)nc2[nH]cc(C#N)c12` here?
Answer: inactive

Question: For `Cc1ccc(C(C[N+](=O)[O-])c2c(N)nc(N)nc2N)cc1` (stereo unspecified), which Activity is on record?
Answer: inactive

Question: With `Nc1nc(N2CCSCC2)c2cc[nH]c2n1` as the compound, how does the Activity read?
Answer: inactive

Question: With `Nc1nc2[nH]c(-c3ccc(CCCN4CCOCC4)cc3)c(-c3ccccc3)c2c(=O)[nH]1` as the compound, how does the Activity read?
Answer: inactive

Question: How did the Activity turn out when `Nc1nc2[nH]c(-c3ccc(F)cc3)c(-c3ccccc3)c2c(=O)[nH]1` was run?
Answer: inactive

Question: `Nc1nc(N)c2c(-c3ccccc3)c(-c3ccccc3)[nH]c2n1` was tested. Which Activity did it give?
Answer: inactive

Question: `Nc1nc(N)c(C(C[N+](=O)[O-])c2ccccc2)c(N)n1` (stereo unspecified) was tested. Which Activity did it give?
Answer: inactive

Question: How did the Activity turn out when `Nc1nc2[nH]cc(CCc3ccccc3)c2c(=O)[nH]1` was run?
Answer: inactive

Question: `Nc1nc(N)c(C(C[N+](=O)[O-])c2ccc(F)cc2)c(N)n1` (stereo unspecified) was tested. Which Activity did it give?
Answer: inactive

test system: Mus musculus; assay: Toxicity in ICR mouse assessed as fatality at 100 mg/kg, ip; format: organism-based; design: dose 100 mg/kg, route intraperitoneal; conditions: in vivo
Summary of the method: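 Maximum tolerated dose study in mice at 10, 30 and 100 mg/kg, scoring clinical signs and fatality.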

Question: How did the Activity turn out when `Nc1nc(N)c2c(-c3ccccc3)c(-c3ccc(F)cc3)[nH]c2n1` was run?
Answer: Toxic

test system: Mus musculus; assay: Toxicity in ICR mouse assessed as transient clinical signs at 30 mg/kg, ip; format: organism-based; design: dose 30 mg/kg, route intraperitoneal; conditions: in vivo

Question: Which Activity does the source give for `Nc1nc(N)c2c(-c3ccccc3)c(-c3ccc(F)cc3)[nH]c2n1` here?
Answer: Toxic

test system: Mus musculus; assay: Toxicity in ICR mouse assessed as clinical signs at 10 mg/kg, ip; format: organism-based; design: dose 10 mg/kg, route intraperitoneal; conditions: in vivo

Question: For `Nc1nc(N)c2c(-c3ccccc3)c(-c3ccc(F)cc3)[nH]c2n1`, which Activity is on record?
Answer: Non-toxic
